Source: ChEMBL document CHEMBL3739281, “Identification, synthesis and pharmacological evaluation of novel anti-EV71 agents via cyclophilin A inhibition” (Bioorg Med Chem Lett, 2015)
Activity calls are given as the source filed them. The rule behind the calls is not given here.

Key:
[1] = Retention time of the compound by HPLC analysis; format: physicochemical
[2] = target: T1, Peptidyl-prolyl cis-trans isomerase A (Homo sapiens, UniProt P62937); test: Inhibition of CypA (unknown origin) assessed as peptidyl-prolyl cis-trans isomerase activity using N-succinyl-Ala-Ala-Pro-Phe-p-nitroanilide as substrate by spectrophotometry
Target sequence in this assay (P62937 whole entry): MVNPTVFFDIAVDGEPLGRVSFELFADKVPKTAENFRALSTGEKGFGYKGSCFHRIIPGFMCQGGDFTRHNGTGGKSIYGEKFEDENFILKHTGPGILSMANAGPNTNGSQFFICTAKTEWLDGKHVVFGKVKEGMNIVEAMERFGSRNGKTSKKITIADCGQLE

[3] = tested on: Enterovirus A71; test: Antiviral activity against EV71 infected in RD cells after 24 hrs by luciferase assay; format: functional, organism-based; conditions: Enterovirus A
[4] = Cytotoxicity against human RD cells after 24 hrs by WST-1 assay; format: cell-based
[5] = target: T1, Peptidyl-prolyl cis-trans isomerase A; test: Inhibition of CypA (unknown origin) assessed as peptidyl-prolyl cis-trans isomerase activity at 10 uM using N-succinyl-Ala-Ala-Pro-Phe-p-nitroanilide as substrate by spectrophotometry
Target sequence in this assay (P62937 whole entry, looked up): as the sequence (P62937 whole entry) above

[6] = Cytotoxicity against ICR mouse T spleen cells assessed as inhibition of cell proliferation after 72 hrs by MTT assay; format: cell-based
Outline: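 Proliferation of T and B spleen cells, each from one mouse, run as triplicate sets per assay. IC50 is the mean ± SD of three experiments.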

[7] = Cytotoxicity against ICR mouse B spleen cells assessed as inhibition of cell proliferation after 72 hrs by MTT assay; format: cell-based
[8] = tested on: Enterovirus A71; test: Antiviral activity against EV71; format: functional, organism-based; conditions: Enterovirus A
[9] = tested on: Enterovirus A71; test: Potency index, Ratio of EC50 for cyclosporin A to EC50 for compound for antiviral activity against EV71; format: functional
[10] = tested on: Enterovirus A71; test: Antiviral activity against EV71 infected in RD cells assessed as decrease in viral protein1 level by western blot analysis; format: functional, organism-based
Outline: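 EV71 VP1 protein detected by western blot in a dose series of 5, 1, 0.2 and 0.04 μM. NITD008 at 5 μM serves as positive control.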

[11] = tested on: Enterovirus A71; test: Antiviral activity against EV71 infected in RD cells assessed as decrease in viral RNA level at 5 uM after qRT-PCR analysis; format: functional; conditions: Enterovirus A, read-out: INH
Outline: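 Cells are infected with wild-type or S243P mutant EV71 and treated at 5 μM. Viral RNA is reported as a percentage of untreated control cells, with GAPDH mRNA as internal control. Each point is the average of three replicates.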

[12] = tested on: Enterovirus A71; test: Antiviral activity against EV71 infected in RD cells at 0.31 to 5 uM after 24 hrs by luciferase assay in presence of NK-1.8K; format: functional
[13] = tested on: Enterovirus A71; test: Antiviral activity against EV71 infected in RD cells at 0.31 to 5 uM after 24 hrs by luciferase assay in presence of NITD008; format: functional
[14] = tested on: Enterovirus A71; test: Antiviral activity against EV71 infected in RD cells at 0.08 uM after 24 hrs by luciferase assay in presence of NK-1.8K; format: functional, organism-based
[15] = tested on: Enterovirus A71; test: Antiviral activity against EV71 infected in RD cells at 0.08 uM after 24 hrs by luciferase assay in presence of NITD008; format: functional, organism-based

| Retention_time [1] | IC50 ([2]; read-out: IC50) | EC50 [3] | inhibition [5] | Structure (SMILES) | CC50 at 24 h [4] | also measured |
| --- | --- | --- | --- | --- | --- | --- |
| 6.05 min | 10 µM | > 10 µM | 16.9% | O=C(Cc1ccccc1F)NC(=O)NC1c2ccccc2-c2ccccc21 | > 50 µM |  |
|  |  | 1.07 µM |  | O=C(NC(=O)c1ccccc1F)NC1c2ccccc2-c2ccccc21 | > 20 µM | IC50 [6]: > 100 µM; IC50 [7]: > 100 µM |
| 9.04 min | 10 µM | 5.25 µM | 33.5% | O=C(NC(=O)c1ccccc1F)NC1c2ccccc2C2CCCCC21 (racemic) | > 25 µM |  |
| 4.42 min | 11.6 µM | 2.72 µM |  | Cc1ccc2c(c1)-c1ccccc1C2NC(=O)NC(=O)c1c(O)cccc1O (centres undefined) | > 25 µM |  |
| 4.19 min | 1.22 µM | 0.46 µM |  | O=C(NC(=O)c1c(O)cccc1O)NC1c2ccccc2-c2cc(Cl)ccc21 (centres undefined) | > 25 µM |  |
| 6.6 min | 10.8 µM | 3.34 µM |  | O=C(NC(=O)c1ccccc1F)NC1c2ccccc2-c2cc(Cl)ccc21 (centres undefined) | > 25 µM |  |
| 4.7 min | 0.94 µM | 1.13 µM |  | O=C(NC(=O)c1c(O)cccc1O)NC1c2ccccc2-c2cccc(F)c21 (centres undefined) | > 25 µM |  |
| 7.88 min |  | > 25 µM |  | O=C(NC(=O)c1cc(O)cc(O)c1)NC1c2ccccc2-c2ccccc21 | > 25 µM | IC50 [2]: Not Active |
| 5.44 min | 10 µM | > 25 µM | 21.4% | O=C(NC(=O)c1ccc(O)cc1O)NC1c2ccccc2-c2ccccc21 | > 25 µM |  |
|  |  |  |  | CCOC(=O)/C=C/[C@H](C[C@@H]1CCNC1=O)NC(=O)[C@@H](CC(=O)[C@@H](NC(=O)c1cc(C)on1)C(C)C)Cc1ccc(F)cc1 |  | EC50 [8]: 0.014 µM |
|  |  | 3.36 µM |  | O=C(NC(=O)c1c(O)cccc1O)NC1c2ccccc2-c2ccccc21 | > 20 µM | IC50 [6]: 33 µM; IC50 [7]: 51.9 µM |
|  |  | 5.85 µM |  | O=C(NC(=O)c1c(F)cccc1F)NC1c2ccccc2-c2ccccc21 | > 20 µM |  |
| 5.07 min | 10 µM | 1.92 µM | 39.1% | O=C(NC(=O)c1c(O)cccc1O)NC1c2ccccc2-c2cc3ccccc3cc21 (centres undefined) | > 25 µM |  |
|  |  | 3.66 µM |  | C/C=C/C[C@@H](C)[C@@H](O)[C@H]1C(=O)N[C@@H](CC)C(=O)N(C)CC(=O)N(C)[C@@H](CC(C)C)C(=O)N[C@@H](C(C)C)C(=O)N(C)[C@@H](CC(C)C)C(=O)N[C@@H](C)C(=O)N[C@H](C)C(=O)N(C)[C@@H](CC(C)C)C(=O)N(C)[C@@H](CC(C)C)C(=O)N(C)[C@@H](C(C)C)C(=O)N1C [CYCLOSPORINE] |  |  |
| 8.84 min | 10 µM | 0.92 µM | 28.7% | Cc1ccc2c(c1)-c1ccccc1C2NC(=O)NC(=O)c1ccccc1F (centres undefined) | > 10 µM |  |
| 5.57 min | 10 µM | > 25 µM | 17.8% | O=C(NCc1ccccc1F)NC1c2ccccc2-c2ccccc21 | > 25 µM |  |
| 5.37 min | 10 µM | > 10 µM | 9.25% | O=C(NCc1c(O)cccc1O)NC1c2ccccc2-c2ccccc21 | > 25 µM |  |
| 8.91 min | 10 µM | 3.78 µM | 27.7% | O=C(NC(=O)c1cc(F)ccc1O)NC1c2ccccc2-c2ccccc21 | > 25 µM |  |
| 5.41 min | 10 µM | 4.31 µM | 27.6% | O=C(NC(=O)c1c(O)cccc1O)NC1c2ccccc2C2CCCCC21 (racemic) | > 25 µM |  |
| 8.07 min | 2.76 µM | 0.37 µM |  | O=C(NC(=O)c1c(O)cccc1O)NC1c2ccccc2-c2cc(F)ccc21 (centres undefined) | > 25 µM | Ratio EC50 [9]: 9.9; inhibition [10]: Dose-dependent effect; inhibition at 5 µM [11]: 3%; %max [12]: 20%; %max [13]: 20%; Activity [14]: inactive; Activity [15]: inactive |
| 6.15 min | 10.3 µM | 2.11 µM |  | O=C(NC(=O)c1ccccc1F)NC1c2ccccc2-c2cc(F)ccc21 (centres undefined) | > 10 µM |  |
| 4.94 min | 10.3 µM | 1.08 µM |  | O=C(NC(=O)c1c(O)cccc1O)NC1c2ccc(F)cc2-c2ccc(F)cc21 (centres undefined) | > 25 µM |  |
| 5.68 min |  | > 10 µM | 20.3% | O=C(NC(=O)c1c(O)cccc1O)NC1c2ccccc2-c2cc(C(F)(F)F)ccc21 (centres undefined) | > 25 µM |  |
| 6.02 min | 10.4 µM | 0.66 µM |  | O=C(NC(=O)c1ccccc1F)NC1c2ccccc2-c2cccc(F)c21 (centres undefined) | > 25 µM |  |
